Test results: ChEMBL document CHEMBL3588803, “Design, synthesis and pharmacology of 1,1-bistrifluoromethylcarbinol derivatives as liver X receptor β-selective agonists” (Bioorg Med Chem Lett, 2015)
pEC50: −log10 of the molar value.

Columns and labels:
[1] = system: Syrian golden hamster; experiment: Drug level in CE-2 chow diet-fed golden Syrian hamster treated with 100 mg/kg, po 3-(4-(4-(1,1,1,3,3,3-Hexafluoro-2-hydroxypropan-2-yl)-2,6-di-n-propylphenoxy)-butyl)-5-(4-(1-methylethoxy)phenyl)-5-methylimidazolidine-2,4-dione assessed as compound formation after 0.5 to 24 hrs by HPLC-LC-MS/MS method; assay type: ADME, organism-based, Mesocricetus auratus; conditions: in vivo
[2] = target: T1, Oxysterols receptor LXR-alpha (Homo sapiens, UniProt Q13133); experiment: Agonist activity at LXRalpha (unknown origin) expressed in CHOK1 cells incubated for 24 hrs by GAL4-responsive luciferase reporter gene assay; assay type: cell-based, CHO-K1
T1 sequence (Q13133 whole entry): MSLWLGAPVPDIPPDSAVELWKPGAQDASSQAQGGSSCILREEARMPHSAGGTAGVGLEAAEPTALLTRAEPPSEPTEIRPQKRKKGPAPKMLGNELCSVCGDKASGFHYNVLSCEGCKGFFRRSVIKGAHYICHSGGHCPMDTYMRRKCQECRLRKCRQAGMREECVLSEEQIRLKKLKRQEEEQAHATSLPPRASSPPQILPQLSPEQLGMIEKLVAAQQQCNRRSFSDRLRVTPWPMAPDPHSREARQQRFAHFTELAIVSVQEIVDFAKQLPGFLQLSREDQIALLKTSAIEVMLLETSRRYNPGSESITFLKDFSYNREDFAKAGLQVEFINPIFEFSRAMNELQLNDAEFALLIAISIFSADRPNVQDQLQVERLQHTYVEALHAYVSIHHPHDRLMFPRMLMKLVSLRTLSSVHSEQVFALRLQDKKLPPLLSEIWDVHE
Procedure, shortened: (§1)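 CHO-K1 cells carrying the GAL4-responsive pG5luc reporter and a GAL4-LXR LBD construct were seeded at 20,000 cells/well in HAM-F12 with 10% immobilized fetal bovine serum, penicillin G and streptomycin, at 37 °C and 5% CO2. After 24 h, compound was added at 0.01–30 µM for a further 24 h. Luminescence was read with Bright-Glo substrate. EC50 is the mean of two independent experiments.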

[3] = target: T2, Oxysterols receptor LXR-alpha (Homo sapiens) (UniProt Q13133); experiment: Agonist activity at LXRalpha (unknown origin) expressed in CHOK1 cells incubated for 24 hrs by GAL4-responsive luciferase reporter gene assay relative to 10 uM T0901317; assay type: cell-based; conditions: CHO-K1
T2 sequence (whole entry): T1 sequence (Q13133 whole entry)
Procedure, shortened: (§2)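 The GAL4-LXR LBD luciferase reporter was run in CHO-K1 cells. Cells were seeded at 20,000/well in HAM-F12 with 10% immobilized FBS and antibiotics for 24 h, then exposed to compound at 0.01, 0.1, 1, 10 and 30 µM for 24 h, with a Bright-Glo luminescence read-out. Values are means of two independent experiments.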

[4] = target: T3, Oxysterols receptor LXR-beta (Homo sapiens, UniProt P55055); experiment: Agonist activity at LXRbeta (unknown origin) expressed in CHOK1 cells incubated for 24 hrs by GAL4-responsive luciferase reporter gene assay; assay type: cell-based, CHO-K1; procedure, shortened: as §1
T3 sequence (P55055 whole entry): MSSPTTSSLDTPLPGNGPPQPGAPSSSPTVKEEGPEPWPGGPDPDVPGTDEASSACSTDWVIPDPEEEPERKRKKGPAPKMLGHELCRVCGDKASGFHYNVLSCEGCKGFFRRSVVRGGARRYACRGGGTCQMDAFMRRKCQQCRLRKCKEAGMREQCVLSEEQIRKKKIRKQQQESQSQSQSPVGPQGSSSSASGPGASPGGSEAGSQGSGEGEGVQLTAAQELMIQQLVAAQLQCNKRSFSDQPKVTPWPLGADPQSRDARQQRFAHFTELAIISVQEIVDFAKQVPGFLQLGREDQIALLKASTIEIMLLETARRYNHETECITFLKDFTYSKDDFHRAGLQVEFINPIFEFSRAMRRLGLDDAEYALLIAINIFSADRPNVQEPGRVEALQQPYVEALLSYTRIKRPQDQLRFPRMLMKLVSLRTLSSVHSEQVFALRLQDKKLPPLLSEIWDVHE

[5] = target: T4, Oxysterols receptor LXR-beta (Homo sapiens) (UniProt P55055); experiment: Agonist activity at LXRbeta (unknown origin) expressed in CHOK1 cells incubated for 24 hrs by GAL4-responsive luciferase reporter gene assay relative to 10 uM T0901317; assay type: cell-based; conditions: CHO-K1; procedure, shortened: as §2
T4 sequence (whole entry): T3 sequence (P55055 whole entry)

[6] = Clearance in mouse hepatic microsomes; assay type: ADME; conditions: liver microsomes, read-out: CLH
[7] = Clearance in hamster hepatic microsomes; assay type: ADME; conditions: cricetinae, liver microsomes; read-out: CLH
[8] = Clearance in human hepatic microsomes; assay type: ADME; conditions: liver microsomes, read-out: CLH
[9] = target: T3, Oxysterols receptor LXR-beta; experiment: Agonist activity at LXRbeta (unknown origin)
[10] = system: Hamster; experiment: Increase in ABCA1 gene expression in Bio F1B hamster intestine at 10 mg/kg, po; assay type: functional, Cricetinae
[11] = system: Hamster; experiment: Increase in ABCA1 gene expression in Bio F1B hamster peripheral blood at 10 mg/kg, po; assay type: functional, Cricetinae
[12] = system: Hamster; experiment: Increase in ABCG5 gene expression in Bio F1B hamster intestine at 10 mg/kg, po; assay type: functional, Cricetinae
[13] = system: Hamster; experiment: Increase in ABCG8 gene expression in Bio F1B hamster intestine at 10 mg/kg, po; assay type: functional, Cricetinae
[14] = system: Hamster; experiment: Hypolipidemic effect in Bio F1B hamster fed with high fat and cholesterol diet assessed as total cholesterol level at 10 mg/kg, po relative to control; assay type: functional, Cricetinae
[15] = system: Hamster; experiment: Hypolipidemic effect in Bio F1B hamster fed with high fat and cholesterol diet assessed as HDL-cholesterol level at 10 mg/kg, po relative to control; assay type: functional, Cricetinae
[16] = system: Hamster; experiment: Hypolipidemic effect in Bio F1B hamster fed with high fat and cholesterol diet assessed as LDL-cholesterol level at 10 mg/kg, po relative to control; assay type: functional, Cricetinae
[17] = system: Hamster; experiment: Effect in lipid profiles in Bio F1B hamster fed with high fat and cholesterol diet assessed as triglyceride level at 10 mg/kg, po relative to control; assay type: organism-based; conditions: cricetinae, in vivo
[18] = system: Hamster; experiment: Hypolipidemic effect in Bio F1B hamster fed with high fat and cholesterol diet assessed as lipid-accumulation area in aortic arch at 10 mg/kg, po relative to control; assay type: functional, Cricetinae

Structure (SMILES)	pEC50 [2]	Emax [3]	pEC50 [4]	Emax [5]	also measured
CCCc1cc(C(O)(C(F)(F)F)C(F)(F)F)cc(CCC)c1OCCCC(=O)O	–	–	–	–	Drug metabolism [1]: metabolite_detected
CCCc1cc(C(O)(C(F)(F)F)C(F)(F)F)ccc1OCCCCN1C(=O)NC(C)(c2ccc3c(c2)OCO3)C1=O (centres undefined)	5.77	54%	6.30	118%	microsomal CLint [6]: 73 µL/min/mg; microsomal CLint [7]: 351 µL/min/mg; microsomal CLint [8]: 31 µL/min/mg
CCCc1cc(C(O)(C(F)(F)F)C(F)(F)F)cc(CCC)c1OCCCCN1C(=O)NC(CC)(c2ccc3c(c2)OCO3)C1=O (centres undefined)	6.22	118%	6.15	118%	–
CCCc1cc(C(O)(C(F)(F)F)C(F)(F)F)ccc1OCCCCN1C(=O)NC(CC)(c2ccc3c(c2)OCO3)C1=O (centres undefined)	5.82	72%	6.15	172%	–
CCCc1cc(C(O)(C(F)(F)F)C(F)(F)F)cc(CCC)c1OCCCCN1C(=O)NC(C)(c2ccc3c(c2)OCO3)C1=O (centres undefined)	6.40	89%	7.00	101%	–
O=C(O)Cc1cccc(OCCCN(Cc2cccc(C(F)(F)F)c2Cl)CC(c2ccccc2)c2ccccc2)c1	–	–	–	–	pEC50 [9]: 6.40
CCCc1cc(C(O)(C(F)(F)F)C(F)(F)F)ccc1OCCCCN1C(=O)NC(CCC)(c2ccc3c(c2)OCO3)C1=O (centres undefined)	5.64	42%	5.89	72%	–
O=S(=O)(c1ccccc1)N(CC(F)(F)F)c1ccc(C(O)(C(F)(F)F)C(F)(F)F)cc1 [T091317]	–	–	–	–	fold change (FC) [10]: 3.4; fold change (FC) [11]: 1.3; fold change (FC) [12]: 1.5; fold change (FC) [13]: 1.4; Activity [14]: 124%; Activity [15]: 76%; Activity [16]: 75%; Activity [17]: 251%; Activity [18]: 40%
